The record followed here is ChEMBL document CHEMBL1156051, “Synthesis and evaluation of lysophosphatidylserine analogues as inducers of mast cell degranulation. Potent activities of lysophosphatidylthreonine and its 2-deoxy derivative” (J Med Chem, 2009).

Calls of active or inactive are those of the source. No cut-off for these calls is given here. Some results are limits rather than exact numbers.

The test system of data set [1] is Mus musculus. The experiment in a line: Effect on hypothermic effect in C57BL/6 mouse assessed as reduction in rectal temperature at 25 to 100 ug, iv measured every 5 to 10 mins for 60 mins. The format is functional, organism-based. An outline of the steps:
(§1)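 Analogue suspended in PBS with 0.1% BSA and injected iv into C57BL/6 mice or Wistar rats; rectal temperature recorded by probe every 5 or 10 min for 60 min. Means of three independent experiments.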

The subject of data set [2] is Rattus norvegicus. Nature of the data set: Effect on hypothermic effect in Wistar rat assessed as reduction in rectal temperature at 20 to 200 ug, iv measured every 5 to 10 mins for 60 mins. The format is functional, organism-based. An outline of the steps:
as §1

The test system of data set [3] is Mus musculus. Nature of the data set: Effect on hypothermic effect in mast cell-deficient WBB6F1 mouse assessed as reduction in rectal temperature at 10 ug, iv measured every 5 to 10 mins for 60 mins. Format: functional, organism-based. An outline of the steps:
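W/Wv mast cell-deficient mice, with C57BL/6 as comparison, were given 10 μg iv in PBS containing 0.1% BSA. Rectal temperature was monitored every 5 or 10 min for 60 min. Three independent experiments.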

Data set [4] has as its target Probable G-protein coupled receptor 34 (Mus musculus) (UniProt Q9R1K6). Nature of the data set: Activation of mouse GPR34 expressed in CHOK1 cells assessed as inhibition of forskolin-induced cAMP production at 0.01 to 10 uM after 30 mins by EIA. The format is functional, cell-based. Conditions: CHO-K1. An outline of the steps:
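CHO-K1 stably expressing flag-tagged mouse GPR34, cultured overnight, pretreated 20 min with 0.5 mM IBMX, then costimulated with analogue plus 25 μM forskolin for 30 min at 37 C; cAMP measured by EIA, level without ligand set as 100%.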
(Cyclic AMP is a second messenger, typically raised through Gs and lowered through Gi signalling.)

For data set [5] the target is unchanged. Nature of the data set: Activation of mouse GPR34 expressed in CHOK1 cells assessed as increase in intracellular calcium level by spectrofluorimetry. Format: functional, cell-based. The following applies: CHO-K1. An outline of the steps:
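Fura-2-loaded CHO-K1 cells stably expressing flag-tagged GPR34 (G418 selection, then anti-flag immunomagnetic positive selection), stimulated with analogue at 2 μM; [Ca2+]i read fluorometrically as ratio of 500 nm emission at 340/380 nm excitation.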
On the technique in general: Calcium assays in cells follow changes in intracellular calcium, usually with a dye or a luminescent sensor.

For data set [6] the target is unchanged. The experiment in a line: Activation of mouse GPR34 expressed in CHOK1 cells assessed as phosphorylated ERK level at 0.01 to 10 uM by Western blotting. The format is cell-based. The following applies: CHO-K1. An outline of the steps:
(§2)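 Serum-starved CHO-K1 cells stably expressing flag-tagged GPR34 were stimulated with analogue for 5 min at 37 C and stopped by rapid cooling on ice. Lysates (6 μg protein) were Western blotted with antibodies to phospho-p42/p44 and total p42/p44 MAP kinase. Mock-transfected cells served as control.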
For orientation: A western blot detects proteins with antibodies after separation by electrophoresis.

The target is the same in data set [7]. Nature of the data set: Activation of mouse GPR34 expressed in CHOK1 cells assessed as total ERK level at 0.01 to 10 uM by Western blotting. Format: cell-based. Conditions: CHO-K1. An outline of the steps:
as §2

For data set [8], the system named is CHO-K1. Nature of the data set: Inhibition of forskolin-induced cAMP production in CHOK1 cells at 0.01 to 10 uM after 30 mins by EIA. Conditions: Cricetulus griseus. The format is functional, cell-based. An outline of the steps:
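Mock-transfected CHO-K1 cells were cultured overnight and pretreated 20 min with 0.5 mM IBMX, then costimulated with analogue and 25 μM forskolin for 30 min at 37 C; accumulated cAMP was measured by EIA.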

In data set [9] the test system is CHO-K1. Nature of the data set: Increase in intracellular calcium level in CHOK1 cells by spectrofluorimetry. Format: functional, cell-based. Conditions: Cricetulus griseus. An outline of the steps:
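Fura-2-loaded mock-transfected CHO-K1 cells were stimulated at 2 μM; [Ca2+]i read as 500 nm emission ratio at 340/380 nm excitation.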

The test system of data set [10] is CHO-K1. Nature of the data set: Increase in MAPK level in CHOK1 cells at 0.01 to 10 uM by Western blotting. Format: functional, cell-based. The following applies: Cricetulus griseus. An outline of the steps: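 Serum-starved mock (empty vector) transfected CHO-K1 cells were stimulated for 5 min at 37 C and cooled on ice to stop. Lysates (6 μg protein) were Western blotted for phospho- and total p42/p44 MAP kinase.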

Data set [11] relates to Mast cell. The experiment in a line: Stimulation of mouse bone marrow-derived mast cell degranulation. The format is functional, cell-based.
For data set [12], the system named is Mast cell. The experiment in a line: Induction of Wistar rat peritoneal mast cell degradation assessed as concanavalin A-induced histamine release after 15 mins fluorometric assay. Format: functional, cell-based. The following applies: 0.25 h. An outline of the steps:
(§3)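 Peritoneal mast cells at 5 × 10^4/mL in HEPES-buffered Tyrode stimulated with analogue plus 100 μg/mL concanavalin A for 15 min at 37 C. Supernatant histamine measured fluorometrically and expressed as percent of total cell histamine. Means ± SE of three independent experiments.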

Data set [13] has as its system Mast cell. Nature of the data set: Induction of C57BL/6 mouse peritoneal mast cell degradation assessed as concanavalin A-induced histamine release after 15 mins fluorometric assay. Format: functional, cell-based. The following applies: C57BL/6, Mast cell, 0.25 h. An outline of the steps:
(§4)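 Peritoneal mast cells at 5 × 10^4/mL in HEPES-buffered Tyrode stimulated with analogue plus 10 μg/mL concanavalin A for 15 min at 37 C. Supernatant histamine measured fluorometrically and expressed as percent of total cell histamine. Means ± SE of three independent experiments.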

Data set [14] has as its system Mast cell. Nature of the data set: Induction of Wistar rat peritoneal mast cell degradation assessed as anti-DNP IgE-induced histamine release at 0.01 to 10 uM after 15 mins fluorometric assay. The format is functional, cell-based.
The nature of data set [15]: Cytotoxicity against concanavalin A-stimulated Wistar rat peritoneal mast cells assessed as LDH release at 50 uM. Format: cell-based.
The test system of data set [16] is Mus musculus. The experiment in a line: Effect on hypothermic effect in iv dosed C57BL/6 mouse assessed as reduction in rectal temperature measured every 5 to 10 mins for 60 mins. The format is functional, organism-based. An outline of the steps:
(§5)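 Analogue suspended in PBS with 0.1% BSA and given intravenously; rectal temperature read with a rectal probe every 5 or 10 min for 60 min. Means ± SE of three independent experiments.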

Data set [17] deals with Rattus norvegicus. The experiment in a line: Effect on hypothermic effect in iv dosed Wistar rat assessed as reduction in rectal temperature measured every 5 to 10 mins for 60 mins. The format is functional, organism-based. An outline of the steps:
as §5

Data set [18] deals with Mast cell. The experiment in a line: Induction of Wistar rat peritoneal mast cell degradation assessed as concanavalin A-induced histamine release at 0.01 to 10 uM after 15 mins fluorometric assay. Format: functional, cell-based. An outline of the steps: as §3
Data set [19] relates to Mast cell. The experiment in a line: Induction of C57BL/6 mouse peritoneal mast cell degradation assessed as concanavalin A-induced histamine release at 0.01 to 10 uM after 15 mins fluorometric assay. Format: functional, cell-based. An outline of the steps:
as §4

The subject of data set [20] is Mus musculus. Nature of the data set: Increase in plasma histamine level in iv dosed C57BL/6 mouse after 2 mins by EIA. Format: functional, organism-based. An outline of the steps: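 Mice injected i.v. with analogue in PBS with 0.1% BSA; blood taken 2 min after injection and plasma histamine measured by enzyme immunoassay. Means ± SE of three independent experiments.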

Data set [21] relates to Rattus norvegicus. The experiment in a line: Effect on hypothermic effect in Wistar rat assessed as reduction in rectal temperature at 20 to 100 ug, iv measured every 5 to 10 mins for 60 mins. The format is functional, organism-based. An outline of the steps: as §5
The species entered for data set [22] is Rattus norvegicus. The experiment in a line: Ratio of compound activity over lysophosphatidylserine activity for induction of hypothermic effect in Wistar rat. Format: functional.
Data set [23] is filed under the species Mus musculus. The experiment in a line: Ratio of compound activity over lysophosphatidylserine activity for induction of hypothermic effect in C57BL/6 mouse. The format is functional.
Data set [24] has as its system Mast cell. Nature of the data set: Induction of Wistar rat peritoneal mast cell degranulation assessed as concanavalin A-induced histamine release at 0.03 uM pretreated for 15 mins measured after washout with 0.01% fatty acid-free BSA by fluorometric assay. The format is functional, cell-based. An outline of the steps:
(§6)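 Rat peritoneal mast cells preincubated with analogue, then washed with buffer containing 0.01% or 0.5% fatty-acid-free BSA. Cells then challenged with concanavalin A, and histamine release measured.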

For data set [25], the system named is Mast cell. The experiment in a line: Induction of Wistar rat peritoneal mast cell degranulation assessed as concanavalin A-induced histamine release at 0.03 uM pretreated for 15 mins measured after washout with 0.5% fatty acid-free BSA by fluorometric assay. The format is functional, cell-based. An outline of the steps: as §6
Data set [26] deals with Mast cell. Nature of the data set: Ratio of lysophosphatidylserine EC50 to compound EC50 for induction of concanavalin A-stimulated Wistar rat peritoneal mast cell […] associated histamine release. The format is functional.
In data set [27] the test system is Mast cell. Nature of the data set: Ratio of lysophosphatidylserine EC50 to compound EC50 for induction of concanavalin A-stimulated C57BL/6 mouse peritoneal mast cell […] associated histamine release. The format is functional.
Data set [28] has as its system Mast cell. Nature of the data set: Ratio of compound activity over lysophosphatidylserine activity for induction of anti-DNP IgE-stimulated Wistar rat peritoneal mast cell […] associated histamine release. Format: functional.
Data set [29] deals with Mus musculus. Nature of the data set: Effect on hypothermic effect in C57BL/6 mouse assessed as reduction in rectal temperature at 1 to 5 ug, iv measured every 5 to 10 mins for 60 mins. The format is functional, organism-based. An outline of the steps:
as §5

Data set [30] concerns G protein-coupled receptor 34 (Mus musculus). Nature of the data set: Activation of mouse GPR34 expressed in CHOK1 cells assessed as total ERK level at 0.01 to 10 uM by Western blotting. Conditions: CHO-K1.
Data set [31] shares this test system. The experiment in a line: Activation of mouse GPR34 expressed in CHOK1 cells assessed as increase in intracellular calcium level by spectrofluorimetry. Conditions: CHO-K1.
Data set [32] shares this test system. Nature of the data set: Activation of mouse GPR34 expressed in CHOK1 cells assessed as phosphorylated ERK level at 0.01 to 10 uM by Western blotting. The following applies: CHO-K1.

Chain of Probable G-protein coupled receptor 34 (Mus musculus) (Q9R1K6 whole entry): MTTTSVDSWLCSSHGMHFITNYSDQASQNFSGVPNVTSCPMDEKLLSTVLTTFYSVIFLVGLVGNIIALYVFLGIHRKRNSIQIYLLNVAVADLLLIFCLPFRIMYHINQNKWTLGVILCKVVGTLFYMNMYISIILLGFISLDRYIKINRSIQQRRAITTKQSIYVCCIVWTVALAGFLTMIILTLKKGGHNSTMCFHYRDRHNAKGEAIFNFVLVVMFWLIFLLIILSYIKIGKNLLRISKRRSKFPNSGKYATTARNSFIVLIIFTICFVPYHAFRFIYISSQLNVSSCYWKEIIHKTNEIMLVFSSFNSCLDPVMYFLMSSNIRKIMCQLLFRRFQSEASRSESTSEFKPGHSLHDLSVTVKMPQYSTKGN

For `CCCCCCCCCCCCCCCCCC(=O)OC[C@@H](O)COP(=O)(O)OC[C@H](N)C(=O)O`, the outcome in [1], in [2], in data set [4], in [5], in [6] and in [7] was Active. In addition, the outcome in [14] was Active. Moreover, the result in data set [3], in data set [8], in data set [9], in [10] and in [11] was inactive. In addition, the results for the EC50 in data set [12] and in data set [13] were 0.4 µM and 0.1 µM, respectively. For the same compound, the Activity entry in data set [15] is “Non-toxic”.
With `CCCCCCCCCCCCCCCCCC(=O)OC[C@@H](O)COP(=O)(O)O[C@@H](C)[C@H](N)C(=O)O`, the outcome in data set [16] and in [17] was inactive. Further, the values for the EC50 in data set [12] and in data set [13] were 2 µM and 0.2 µM, respectively.
In the case of `CCCCCCCCCCCCCCCC(=O)OCCCOP(=O)(O)O[C@H](C)[C@@H](N)C(=O)O`, the result in [16] and in [17] was inactive. In [12], the EC50 is more than 10 µM.
For `CCCCCCCCCCCCCCCCCC(=O)OCCCOP(=O)(O)O[C@H](C)[C@H](N)C(=O)O`, the outcome in [16], in [18], in data set [19] and in data set [20] was Active. Moreover, the result in data set [3] was inactive. Further, the EC50 is 0.1 µM in data set [12] and 0.007 µM in data set [13].
For the compound `CCCCCCCCCCCCCCCCCC(=O)OC[C@@H](O)COP(=O)(O)O[C@H](C)[C@H](N)C(=O)O`, the outcome in data set [21], in data set [18], in data set [19], in data set [24], in data set [14] and in data set [20] was Active. In data set [29], the outcome was Active. Further, the Ratio in data set [22] is 50; in [23] it was 20; in data set [28], 10. The result in data set [4], in data set [5], in [6], in [7], in data set [8] and in [9] was inactive. In addition, the result in data set [10], in data set [25], in data set [30], in data set [31] and in data set [32] was inactive. Also, the EC50 in data set [12] came to 0.04 µM; in data set [13] it was 0.01 µM. The “Ratio EC50” value in data set [26] and in data set [27] was 10 each time. Further, in [15], the Activity result is listed as “Non-toxic”.

One may read the EC50 as the concentration giving half of the maximal effect.
